Assay results as given in ChEMBL document CHEMBL1132190, “Synthesis of 1-substituted 3-(chloromethyl)-6-aminoindoline (6-amino-seco-CI) DNA minor groove alkylating agents and structure-activity relationships for their cytotoxicity” (J Med Chem, 1999).
Converted amounts (≈) assume the structure as drawn.

Experiments:
[1] = tested on: CHO-AA8; test: Cytotoxicity in chinese hamster ovary tumor cell line-AA8, by growth inhibition assay.; type: functional, cell-based; details: Cricetulus griseus
How it was run: (§1)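 Log-phase monolayers in α-MEM with 5% FBS, no antibiotics; seeded at 200 (AA8), 300 (UV4) or 50 (EMT6) cells/well. After 24 h, exposed to drug (DMSO stock, final DMSO <1%, medium pH 7.4) for 4 h at 37 °C, 5% CO₂, aerobic. Washed, then regrown 4 days. Methylene blue staining read cell density. IC50 = 50% growth inhibition versus same-plate controls.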

[2] = tested on: EMT6; test: Cytotoxicity in murine mammary carcinoma tumor cell line-EMT6, by growth inhibition assay.; type: functional, cell-based; details: Mus musculus; how it was run: as §1
[3] = tested on: SK-OV-3; test: Cytotoxicity in human ovarian tumor cell line-SKOV3, by growth inhibition assay.; type: functional, cell-based
How it was run: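 SKOV3 log-phase monolayers in α-MEM with 5% FBS, no antibiotics; 600 cells/well. After 24 h, 4 h aerobic drug exposure at 37 °C, 5% CO₂ (DMSO stock, final DMSO <1%, medium pH 7.4). Washed, then regrown 5 days. Methylene blue staining gave cell density. IC50 = 50% growth inhibition versus controls on the same plate.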

[4] = tested on: UV4; test: Cytotoxicity in chinese hamster ovary tumor cell line -UV4 (repair deffective ERCC-1 mutant), by growth inhibition assay.; type: functional, cell-based; details: Cricetulus griseus; how it was run: as §1
[5] = Solubility in 0.1 M phosphate buffer (pH 7.0) at room temperature.; type: physicochemical; details: read-out: S
How it was run: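 Solid suspended in 0.1 M phosphate buffer pH 7.0, sonicated 5 min at room temperature, centrifuged 5 min. Supernatant assayed by HPLC against a standard curve of known concentrations in acetonitrile. Three determinations, averaged.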

solubility [5] [µM]	SMILES	IC50 [1] [nM]	IC50 [2] [nM]	IC50 [3] [nM]	IC50 [4] [nM]
	Nc1ccc2c(c1)N(C(=O)c1cc3cc(NC(=O)c4cc5ccccc5o4)ccc3[nH]1)CC2CCl (stereo not given)	160	190	600	87
	COc1ccc2oc(S(=O)(=O)N3CC(CCl)c4ccc(N)cc43)cc2c1 (stereo not given)	6600	2600	4400	2800
23 (≈ 8.18 µg/mL)	COc1ccc2[nH]c(C(=O)N3CC(CCl)c4ccc(N)cc43)cc2c1 (stereo not given)	310	230	670	47
	CCCC(=O)Nc1cc(/C=C/C(=O)N2CC(CCl)c3ccc(N)cc32)n(C)c1 (stereo not given)	2100	910	1900	310
	COc1ccc2oc(C(=O)N3CC(CCl)c4ccc(N)cc43)cc2c1 (stereo not given)	880	640	1100	120
700 (≈ 289 µg/mL)	CN(C)CCOc1ccc2[nH]c(C(=O)N3CC(CCl)c4ccc(N)cc43)cc2c1 (stereo not given)	160	120	260	44
	COc1ccc2[nH]c(S(=O)(=O)N3CC(CCl)c4ccc(N)cc43)cc2c1 (stereo not given)	8200	4900	2700	4300
> 1200	COc1cc2cc(C(=O)N3CC(CCl)c4ccc(N)cc43)[nH]c2cc1OCCN(C)C (stereo not given)	220	110	150	39
47 (≈ 20.8 µg/mL)	COc1cc(OCCN(C)C)c2[nH]c(C(=O)N3CC(CCl)c4ccc(N)cc43)cc2c1 (stereo not given)	140	90	160	29

SMILES	solubility [5] [µM]	IC50 [1] [nM]	IC50 [2] [nM]	IC50 [3] [nM]	IC50 [4] [nM]
COc1cc2cc(C(=O)N3CC(CCl)c4ccc(N)cc43)[nH]c2c(OC)c1OC (stereo not given)	32 (≈ 13.3 µg/mL)	350	270	630	55
